Assay results taken from ChEMBL document CHEMBL4145684 (J Med Chem, 2018).
Calls of active or inactive are those of the source. The rule behind the calls is not given here.

What was measured:
[1] = Oral bioavailability in Sprague-Dawley rat at 2 mg/kg; type: ADME, organism-based; conditions: in vivo
[2] = Clearance in Sprague-Dawley rat at 1 mg/kg, iv; type: ADME, organism-based; conditions: in vivo
Estrogen receptor [3] = target: T1, Estrogen receptor (Homo sapiens, UniProt P03372); test: Induction of ERalpha degradation in human MCF7 cells in phenol red free RPMI medium containing 5% charcoal dextran-treated FBS incubated for 4 hrs by SP1 and anti-ER rabbit monocolnal antibody based in-cell Western assay
T1 sequence (P03372 whole entry): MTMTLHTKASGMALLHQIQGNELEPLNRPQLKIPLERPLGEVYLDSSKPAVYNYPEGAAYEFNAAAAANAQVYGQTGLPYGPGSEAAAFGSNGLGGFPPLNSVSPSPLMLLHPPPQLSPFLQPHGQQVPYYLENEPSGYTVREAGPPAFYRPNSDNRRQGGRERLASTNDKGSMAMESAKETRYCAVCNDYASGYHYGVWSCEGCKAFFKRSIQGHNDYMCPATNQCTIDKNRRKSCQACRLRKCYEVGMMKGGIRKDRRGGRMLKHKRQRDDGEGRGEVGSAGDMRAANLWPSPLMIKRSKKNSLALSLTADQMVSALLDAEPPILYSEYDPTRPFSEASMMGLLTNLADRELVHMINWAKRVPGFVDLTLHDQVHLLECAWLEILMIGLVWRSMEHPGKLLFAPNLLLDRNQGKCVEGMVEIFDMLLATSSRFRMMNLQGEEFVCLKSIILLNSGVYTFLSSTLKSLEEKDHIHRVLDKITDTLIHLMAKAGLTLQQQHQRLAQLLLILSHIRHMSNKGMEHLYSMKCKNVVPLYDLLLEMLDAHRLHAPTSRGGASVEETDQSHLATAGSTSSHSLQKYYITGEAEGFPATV

MCF7 [4] = test: Antiproliferative activity against human MCF7 cells assessed as reduction in cell proliferation in RPMI containing 10% FBS incubated for 5 days by Cell-titer-Glo assay; type: functional, cell-based; conditions: MCF7, 120 h
Summary of the method: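 MCF-7 cells, 640/well in RPMI with 10% FBS and 20 mM HEPES, adhered overnight; 10-point 1:5 dilution series (10–0.000005 µM final) for 5 days. CellTiter-Glo luminescence, cell-free medium background subtracted, percent viability vs untreated cells; n ≥ 3.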

[5] = AUC in mouse at 10 mg/kg, po; type: ADME, organism-based; conditions: in vivo
Summary of the method: (§1)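 Mouse or rat PK: single intravenous dose 3 mg/kg or oral dose 10 mg/kg, vehicle PEG400/PVP/Tween 80/0.5% CMC in water (9:0.5:0.5:90).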

Estrogen receptor [6] = target: T1, Estrogen receptor; test: Binding affinity to ERalpha (unknown origin)
Rattus norvegicus [7] = test: In-vivo agonist activity at ERalpha in CD-IGS rat assessed as increase in uterine wet weight at 10 mg/kg, po dosed daily for 3 days by gavage and measured 24 hrs after last dose by immature rat uterine wet weight assay; type: functional, organism-based
Summary of the method: (§2)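 Immature CD-IGS rats given compound orally for 3 days without ethynyl estradiol (agonist mode); on day 4, 24 h after dosing, uterus removed and weighed; wet weight normalized to total body weight.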

Rattus norvegicus [8] = test: Reduction in uterine wet weight in ethynyl estradiol-stimulated CD-IGS rat at 10 mg/kg, po dosed daily for 3 days by gavage followed 15 mins later by 0.1 mg/kg, po ethynyl estradiol and measured 24 hrs after last dose by immature rat uterine wet weight assay; type: functional
Summary of the method: (§3)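 Female immature CD-IGS rats, 21 days old on arrival; oral gavage of vehicle or compound daily for 3 days, ethynyl estradiol 0.1 mg/kg orally 15 min after each dose. Day 4, 24 h post-dose, plasma taken, then uterus removed and weighed. Reduction = 100 x (VehicleEE – Cpd)/(VehicleEE – Vehicle).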

[9] = Clearance in mouse at 3 mg/kg, iv; type: ADME, organism-based; conditions: in vivo; summary of the method: as §1
[10] = Half life in mouse at 3 mg/kg, iv; type: ADME, organism-based; conditions: in vivo; summary of the method: as §1
[11] = Volume of distribution at steady state in rat at 3 mg/kg, iv; type: ADME, organism-based; conditions: in vivo, read-out: Vdss; summary of the method: as §1
[12] = Oral bioavailability in mouse at 10 mg/kg; type: ADME, organism-based; conditions: in vivo; summary of the method: as §1
[13] = Volume of distribution at steady state in mouse at 3 mg/kg, iv; type: ADME, organism-based; conditions: in vivo, read-out: Vdss; summary of the method: as §1
Rattus norvegicus [14] = test: In-vivo inverse agonist activity at ERalpha in CD-IGS rat assessed as reduction in uterine wet weight at 10 mg/kg, po dosed daily for 3 days by gavage and measured 24 hrs after last dose by immature rat uterine wet weight assay relative to basal level; type: functional, organism-based; summary of the method: as §2
[15] = Oral bioavailability in rat at 10 mg/kg; type: ADME, organism-based; conditions: in vivo; summary of the method: as §1
MCF7 [16] = test: Antitumor activity against human MCF7 cells xenografted in nu/nu mouse model of tamoxifen-sensitive breast cancer xenograft implanted with 17beta-estradiol time release pellets assessed as reduction tumor volume at 6 mg/kg, po qd for 4 weeks; type: functional, organism-based
[17] = Clearance in rat at 3 mg/kg, iv; type: ADME, organism-based; conditions: in vivo; summary of the method: as §1
[18] = Half life in rat at 3 mg/kg, iv; type: ADME, organism-based; conditions: in vivo; summary of the method: as §1
[19] = Cmax in mouse at 10 mg/kg, po; type: ADME, organism-based; design: dose 10 mg/kg, route oral; conditions: in vivo; summary of the method: as §1
[20] = Cmax in rat at 10 mg/kg, po; type: ADME, organism-based; design: dose 10 mg/kg, route oral; conditions: in vivo; summary of the method: as §1
[21] = AUC (0 to infinity) in mouse at 10 mg/kg, po; type: ADME, organism-based; design: dose 10 mg/kg, route oral, time infinity; conditions: in vivo
Rattus norvegicus [22] = test: Reduction in uterine wet weight in ethynyl estradiol-stimulated CD-IGS rat at 1 mg/kg, po dosed daily for 3 days by gavage followed 15 mins later by 0.1 mg/kg, po ethynyl estradiol and measured 24 hrs after last dose by immature rat uterine wet weight assay; type: functional; summary of the method: as §3
[23] = AUC (0 to infinity) in rat at 10 mg/kg, po; type: ADME, organism-based; design: dose 10 mg/kg, route oral, time infinity; conditions: in vivo
[24] = AUC in human MCF7 cells xenografted nu/nu mouse implanted with 17beta-estradiol time release pellets dosed orally once daily for 4 weeks; type: ADME, organism-based; conditions: in vivo, po
MCF7 [25] = test: Antitumor activity against human MCF7 cells xenografted in nu/nu mouse model of tamoxifen-resistant breast cancer xenograft implanted with 17beta-estradiol time release pellets assessed as reduction tumor volume at 60 mg/kg, po qd for 4 weeks; type: functional, organism-based
Summary of the method: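 Female nu/nu mice with 0.72 mg 60-day 17β-estradiol pellets bearing MCF-7 tumors, pretreated with oral tamoxifen citrate; at ~150-250 mm3 (mean 200 mm3) randomized, tamoxifen stopped, then dosed daily for 4 weeks; tumor volume (length x width2/2) and body weight twice weekly.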

For `Oc1ccc([C@H]2Sc3cc(O)ccc3O[C@H]2c2ccc(OCCN3CCCCC3)cc2)cc1`, the bioavailability [1] was 31% and the clearance [2] was 5 mL/min/kg.
With `CC1=C(c2cccc(O)c2)C(c2ccc(OC[C@@H](C)N3CC[C@@H](C)C3)cc2)Oc2ccc(O)cc21` (stereo partly specified) the IC50 (Estrogen receptor [3]) was 0.3 nM and the IC50 (MCF7 [4]) was 0.2 nM.
For `CC1=C(c2cccc(O)c2)C(c2ccc(OC[C@H](C)N3CC[C@H](C)C3)cc2)Oc2ccc(O)cc21` (stereo partly specified), the IC50 (Estrogen receptor [3]) was 0.2 nM and the IC50 (MCF7 [4]) was 0.2 nM.
In the case of `CC1=C(c2cccc(O)c2)C(c2ccc(OCCN3CCCCC3)cc2)Oc2ccc(O)cc21` (stereo unspecified), the IC50 (Estrogen receptor [3]) is reported as 0.2 nM and the IC50 (MCF7 [4]) is reported as 0.2 nM.
`CC1=C(c2ccc(C#N)cc2)C(c2ccc(OC[C@H](C)N3CC[C@@H](C)C3)cc2)Oc2ccc(O)cc21` (stereo partly specified) gave an AUC [5] of 2000 ng·h/mL, an IC50 (Estrogen receptor [3]; mcf7) of 1.5 nM and an IC50 (MCF7 [4]) of 10 nM.
`CC1=C(c2ccc(O)cc2)C(c2ccc(OC[C@H](C)N3CC[C@@H](C)C3)cc2)Oc2cc(O)ccc21` (stereo partly specified) gave an AUC [5] of 120 ng·h/mL, an IC50 (Estrogen receptor [3]) of 0.3 nM and an IC50 (MCF7 [4]) of 0.2 nM.
Work on `CC1=C(c2cccc(O)c2)[C@H](c2ccc(OC[C@H](C)N3CC[C@@H](C)C3)cc2)Oc2ccc(O)cc21` yielded an IC50 (Estrogen receptor [6]) of 2.8 nM, an IC50 (Estrogen receptor [3]) of 0.1 nM and an IC50 (MCF7 [4]) of 0.1 nM.
In the case of `CC1=C(c2cccc(O)c2)C(c2ccc(OC[C@@H](C)N3CCCC3)cc2)Oc2ccc(O)cc21` (stereo partly specified), the IC50 (Estrogen receptor [3]) is reported as 0.3 nM, the Activity (Rattus norvegicus [7]) is reported as “Active” and the “inhibition (INH)” value (Rattus norvegicus [8]) is reported as 84%. The IC50 (MCF7 [4]) was 0.2 nM.
`CC1=C(c2cccc(O)c2)C(c2ccc(OCCN3CCCC3)cc2)Oc2ccc(O)cc21` (stereo unspecified) gave an IC50 (Estrogen receptor [3]) of 0.4 nM and an IC50 (MCF7 [4]) of 0.3 nM.
`CC1=C(c2cccc(O)c2)C(c2ccc(OC[C@H](C)N3CC[C@@H](C)C3)cc2)Oc2ccc(O)cc21` (stereo partly specified) showed a clearance [9] of 38 mL/min/kg, an IC50 (Estrogen receptor [6]) of 5.1 nM and a half-life [10] of 3.6 h. The Vd [11] was 8 L/kg, the bioavailability [12] was 13% and the Vd [13] was 6.2 L/kg. The Activity (Rattus norvegicus [14]) was “Active”, the bioavailability [15] was 18% and the Activity (MCF7 [16]) was “Active”. For the same compound, the AUC [5] was 590 ng·h/mL, the IC50 (Estrogen receptor [3]) was 0.2 nM and the “inhibition (INH)” value (Rattus norvegicus [8]) was 111%. The clearance [17] was 33 mL/min/kg, the half-life [18] was 2.9 h and the Cmax [19] was 100 ng/mL. The IC50 (MCF7 [4]) was 0.2 nM, the Cmax [20] was 140 ng/mL and the AUC(0-inf) [21] was 590 ng·h/mL. The “inhibition (INH)” value (Rattus norvegicus [22]) was 99%, the AUC(0-inf) [23] was 930 ng·h/mL and the AUC at 672 h [24] was 4600 ng·h/mL. For the same compound, the Activity (MCF7 [25]) was “Active”.
`CC1=C(c2cccc(F)c2)C(c2ccc(OC[C@H](C)N3CC[C@@H](C)C3)cc2)Oc2ccc(O)cc21` (stereo partly specified) showed an AUC [5] of 350 ng·h/mL, an IC50 (Estrogen receptor [3]) of 0.5 nM and an IC50 (MCF7 [4]) of 1 nM.
`CC1=C(c2cccc(O)c2)C(c2ccc(OCCN3CC[C@@H](C)C3)cc2)Oc2ccc(O)cc21` (stereo partly specified) showed an IC50 (Estrogen receptor [3]) of 0.4 nM and an IC50 (MCF7 [4]) of 0.2 nM.
Work on `CC1=C(c2cccc(O)c2)C(c2ccc(OCCN3CC(C)C3)cc2)Oc2ccc(O)cc21` (stereo unspecified) yielded an IC50 (Estrogen receptor [3]; mcf7) of 0.3 nM.
`CC1=C(c2cccc(O)c2)C(c2ccc(OC[C@@H](C)N3CC[C@H](C)C3)cc2)Oc2ccc(O)cc21` (stereo partly specified) gave an IC50 (Estrogen receptor [3]) of 0.2 nM and an IC50 (MCF7 [4]) of 0.2 nM.
For `CC1=C(c2ccc(S(C)(=O)=O)cc2)C(c2ccc(OC[C@H](C)N3CC[C@@H](C)C3)cc2)Oc2ccc(O)cc21` (stereo partly specified), the IC50 (Estrogen receptor [3]) was 5.7 nM and the IC50 (MCF7 [4]) was 27 nM.
Compound `CC1=C(c2ccc(O)cc2)C(c2ccc(OC[C@H](C)N3CC[C@@H](C)C3)cc2)Oc2ccc(O)cc21` (stereo partly specified) has an AUC [5] of 460 ng·h/mL, an IC50 (Estrogen receptor [3]) of 0.1 nM and an IC50 (MCF7 [4]) of 0.1 nM. The “inhibition (INH)” value (Rattus norvegicus [22]) was 113%.
`CC1=C(c2cccc(O)c2)C(c2ccc(OC[C@H](C)N3CCC3)cc2)Oc2ccc(O)cc21` (stereo partly specified) gave an IC50 (Estrogen receptor [3]) of 0.9 nM and an IC50 (MCF7 [4]) of 0.1 nM.
